In data set [1] the test system is human AGP. As to the kind of experiment: Fluorometric assay: direct titration of fluorescent probe into AGP. The conditions noted are these: for binding to AGP by direct fluorometric titration: emission did not plateau where seen, no Kd derived.
Data set [2] relates to human AGP. As to the kind of experiment: Fluorometric probe displacement assay. The conditions noted are these: for displacement of BODIPY-PL2 from AGP: probe BODIPY-PL2.
Data set [3] relates to human AGP. As to the kind of experiment: in vitro. The conditions noted are these: pH 7.4, Ki.
The conditions of data set [4]: rats; cited from earlier work.
For data set [5] the following is noted: cited from earlier work.
Data set [6] relates to human α-1-acid glycoprotein (AGP). As to the kind of experiment: Fluorometric probe displacement assay. The conditions noted are these: human.
The conditions of data set [7]: human plasma; equilibrium dialysis; cited from earlier work. For orientation: Equilibrium dialysis compares concentrations on both sides of a semipermeable membrane.
Data set [8] deals with human AGP. As to the kind of experiment: in vitro. The conditions noted are these: pH 7.4.
For data set [9], the system named is human AGP. As to the kind of experiment: Isothermal titration calorimetry. The data set is classed as binding. The settings on record: for Kd: 25 °C. The essentials: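 Human AGP (63 μM) in 20 mM HEPES pH 7.0, degassed, was titrated with 80 × 3-μL injections of 10–13 mM test compound at 240-s intervals, stirred at 307 rpm. Runs were at 37 °C, with one compound also at 15, 20, 25 and 30 °C. Delipidation was on lipidex 1000 in 20 mM HEPES pH 7.4 at 37 °C. Heat of dilution was subtracted, and n and ΔH came from a one-set-of-sites fit.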

For data set [10], the system named is human AGP. As to the kind of experiment: Surface plasmon resonance. The conditions noted are these: for SPR binding response at single concentrations: 100 μM and 300 μM of each compound. It is filed as binding. The method in brief:
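AGP was thiol-coupled (PDEA/EDC, MES pH 5.0) to a CM5 chip at 5000 RU, with PBS pH 7.4 running buffer at 25 °C. Compound series were 3-fold dilutions from 3 mM, plus single 100 and 300 μM injections, at 50 μL/min: 30 s association, 60 s dissociation. Response was read 10 s before association ended, reference-subtracted and MW-normalised. Glycine pH 1.7 regenerated the chip; chlorpromazine served as surface control. Runs were done ≥3 times.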
On the technique in general: Surface plasmon resonance follows binding to a sensor surface in real time, without labels.

For data set [11] the following is noted: cited from earlier work. This is another data set of the same source.

Like-named read-outs stand apart in the source and are kept apart here. Where a SMILES comes first, the peptide text is derived from it. Bridges are numbered along the chain shown (N, C = ends). [ ]: non-standard residue; d: D form. The star is where a group is joined. X1 = CC[C@H](C)CCCCC(=O)*; Dab = NCC[C@H](N)C(=O)O

Turning to “2-(4,4-difluoro-5-methyl-4-bora-3a,4a-diaza-s-indacene-3-dodecanoyl)-1-hexadecanoyl-sn-glycero-3-phosphocholine [BODIPY-PL2]”, the “binding to AGP by direct fluorometric titration” value (“binding to AGP” for short) in the data set with human AGP [1] was “apparent weak affinity”.
For orientation: Kd means the constant that tells how readily two partners part at equilibrium. In the case of `O=S(=O)(O)c1cccc2cccc(Nc3ccccc3)c12` [ANS, 1-anilino-8-naphthalene sulfonic acid], the equilibrium dissociation constant (Kd) at 2 min with human AGP [1] (human, pH 7.4) was found to be 0.87 ± 0.07 µM.
As for `CCCCCCCCCCCCCCCC(=O)OC[C@H](COP(=O)(O)OCCNC(=O)CCc1ccc2n1[B-](F)(F)[N+]1=C(C)C=C(C)C1=C2)OC(=O)CCCCCCCCCCCCCCC.CCN(CC)CC` [BODIPY-PL1, N-(4,4-difluoro-5,7-dimethyl-4-bora-3a,4a-diaza-s-indacene-3-propionyl)-1,2-dihexa-decanoyl-sn-glycero-3-phosphoethanolamine, triethylammonium salt], the “binding to AGP” value in the data set on human AGP [1] was “no fluorescence emission observed”.
For orientation: Ki means a dissociation constant, usually derived from enzyme kinetics or from competition with a known ligand. Take `CN(C)CCCN1c2ccccc2Sc2ccc(Cl)cc21` [Chlorpromazine]: the “displacement of BODIPY-PL2 from AGP” value in the data set with human AGP [2] is reported as “able to compete with BODIPY-PL2”. Besides, the figures for the Ki at 2 min in the data set with human AGP [3] (displacement of ANS), in the data set with human AGP [3] (displacement of AO) and in the data set on human AGP [3] (displacement of NR) were 0.14 ± 0.01 µM, 2.8 ± 0.2 µM and 0.67 ± 0.05 µM, respectively.
Turning to `CC[C@H](C)CCCCC(=O)N[C@@H](CCN)C(=O)N[C@H](C(=O)N[C@@H](CCN)C(=O)N[C@H]1CCNC(=O)[C@H]([C@@H](C)O)NC(=O)[C@H](CCN)NC(=O)[C@H](CCN)NC(=O)[C@H](CC(C)C)NC(=O)[C@@H](CC(C)C)NC(=O)[C@H](CCN)NC1=O)[C@@H](C)O` [Colistin, colistin] (X1-[Dab]T[Dab][Dab][Dab][dL]L[Dab][Dab]T; lactam 4-C (inferred); N-terminus assumed), in data set [4], the plasma protein binding is given as 55–57%. The “level of plasma protein binding in neutropenic infected mice compared to healthy mice” value in data set [5] is “greater”. For the same compound, the “displacement of BODIPY-PL2 from AGP” value in the data set with human AGP [2] is on record as “unable to produce any discernible displacement”. The inhibitory constant (Ki) in data set [6] (Ki values (text summary over probes), titration of probe-AGP solutions) is over 200 µM; in [6] (Ki, displacement of ANS, probe ANS, 20°C, mean ± SE, n = 3 unless otherwise indicated, ND = not detected) it was 351 ± 188 µM. In addition, the bound to plasma result in data set [7] is on record as “over 50%”.
`CCN(CC)c1ccc2nc3c4ccccc4c(=O)cc-3oc2c1` [NR, Nile Red]: the dissociation constant (Kd) at 2 min in the data set with human AGP [8] stood at 0.91 ± 0.2 µM.
As to Colistin nona-peptide [colistin NP], in the data set with human AGP [9], the “binding affinity for AGP by ITC” value was “no detectable binding affinity”. Further, the “SPR binding response at single concentrations” value (“SPR binding response” for short) in the data set on human AGP [10] was “very poor responses”.
In the case of Polymyxin B [PmB], the dissociation constant Kd in the data set on human AGP [9] (read-out: Kd, delipidated AGP, delipidated sample) came to 210 µM; in the data set with human AGP [9] (read-out: Kd, non-delipidated AGP, non-delipidated sample), 103 µM. In data set [11] (critically ill septic patients), the “plasma protein binding, critically ill septic patients” value is listed as “more than 90%”. The “plasma protein binding, healthy subjects” value in data set [11] (healthy subjects) is given as “around 56%”. For the same compound, the “displacement of BODIPY-PL2 from AGP” value in the data set on human AGP [2] is given as “unable to produce any discernible displacement”. Further, the inhibitory constant (Ki) in the data set with human AGP [2] (read-out: Ki values (text summary over probes), titration of probe-AGP solutions) is over 200 µM; in the data set with human AGP [2] (read-out: Ki, displacement of ANS, probe ANS, 20°C, mean ± SE, n = 3 unless otherwise indicated, ND = not detected), 225 ± 49 µM. In addition, the “SPR binding response” value with human AGP [10] is reported as “highest response”. In addition, the bound to plasma entry in [7] was “over 50%”.
Regarding “[Dansyl-Lys]^1 polymyxin B3 [[Dansyl-Lys^1]PmB3]”, the “binding to AGP” value in the data set on human AGP [1] is “weak AGP affinity”.
Turning to colistin methanesulfonate [CMS], the “binding affinity for AGP by ITC” value in the data set on human AGP [9] is “no detectable binding affinity”. In addition, in the data set on human AGP [2] (ANS, Auramine O, Nile Red), the “ability to displace the probes” value is “no ability to displace any of the probes”. In addition, the “SPR binding response” value in the data set with human AGP [10] was “very poor responses”. Moreover, in the data set on human AGP [10] (concentration series 3 mM to 1.3 μM), the “concentration dependence of SPR binding” value is listed as “not concentration dependent”.

These data come from publication PMC3448962 (Biochemical pharmacology, 2012).
